Data taken from paper PMC6489120 (Journal of medicinal chemistry, 2018).
Converted amounts (≈) assume the structure as drawn.

How the values were obtained:
CREBBP = CREBBP (Homo sapiens, UniProt Q92793); experiment: DiscoverX BROMOscan; format: binding; settings: BROMOscan Kd
[1] = animal weight and signs of toxicity in efficacy studies; format: in vivo; settings: all the three dose-schedules tested
other 371 kinases = experiment: kinase panel by Reaction Biology; format: biochemical; settings: at 3 µM
aqueous solubility = format: physicochemical; settings: aqueous solution
[2] = tested on: 23 other non-BET family bromodomain containing proteins; experiment: DiscoverX BROMOscan, other non-BET bromodomains summary; format: binding; settings: at concentrations of 3–4 µM
[3] = full pharmacokinetics in mice; format: in vivo; settings: Balb/c, mouse, plasma, po, 25 mg/kg
Outline: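 Balb/c mice dosed orally at 25 mg/kg (iv arm 5.0 mg/kg), test compound in 20% (v/v) PCP and 70% (v/v) PBS. Blood taken 0, 5, 15, 30 min and 1, 2, 4, 6, 8, 24 h post-dose and centrifuged; plasma held at −80 °C. Plasma levels by LC−MS/MS (C18, formic acid/CH3CN gradient, positive-ion MRM); parameters by noncompartmental analysis.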

CECR2 = CECR2 (Homo sapiens, UniProt Q9BXF3); experiment: DiscoverX BROMOscan; format: binding; settings: BROMOscan Kd
Sequence of CECR2 (Q9BXF3 424-538 limits assumed): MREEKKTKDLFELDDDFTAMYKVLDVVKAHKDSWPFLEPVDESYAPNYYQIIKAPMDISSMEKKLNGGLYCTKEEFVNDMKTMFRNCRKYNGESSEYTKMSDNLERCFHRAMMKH

EP300 = biological target: T1, EP300 (Homo sapiens, UniProt Q09472); experiment: DiscoverX BROMOscan; format: binding; settings: BROMOscan Kd
T1 sequence (Q09472 1040-1161 limits assumed): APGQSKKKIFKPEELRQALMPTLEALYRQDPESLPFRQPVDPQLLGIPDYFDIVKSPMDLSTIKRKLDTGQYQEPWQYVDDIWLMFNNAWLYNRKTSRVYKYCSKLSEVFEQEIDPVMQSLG

BRD4 BD1 = BRD4 BD1 (Homo sapiens, UniProt O60885); experiment: fluorescence polarization binding assay, BRD4 BD1; settings: relative to compound 24
Outline: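 Binding measured by fluorescence polarization against recombinant human BRD4 BD1 (residues 44−168), using the group's previously established FP assay.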

Sequence of CREBBP (Q92793 1081-1197 limits assumed): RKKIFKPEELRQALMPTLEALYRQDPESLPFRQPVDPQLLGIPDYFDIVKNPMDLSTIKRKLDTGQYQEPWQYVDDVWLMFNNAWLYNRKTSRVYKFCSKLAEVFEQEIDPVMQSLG

Row | Compound | selectivity for BET bromodomains over CREBBP (CREBBP) [fold] | other signs of toxicity [1] | weight loss [1] | inhibition against other 371 kinases (other 371 kinases) | solubility (aqueous solubility; pH 3, aqueous buffer) [µM] | solubility (aqueous solubility; pH 11, aqueous buffer) [µM] | binding affinity to 23 other non-BET bromodomain containing proteins [2] | Cmax [3] [µM] | selectivity for BET bromodomains over CRCR2 (CECR2) [fold] | selectivity for BET bromodomains over EP300 (EP300) [fold] | times less potent than 24 in binding to BRD4 BD1 (BRD4 BD1) [times]
1 | COc1cc2c(cc1-c1c(C)noc1C)[nH]c1nc(C)nc(Nc3cc(C4CC4)nn3C)c12 [Compound 28, N-(3-Cyclopropyl-1-methyl-1H-pyrazol-5-yl)-7-(3,5-dimethylisoxazol-4-yl)-6-methoxy-2-methyl-9H-pyrimido[4,5-b]indol-4-amine] | > 20 | does not cause other signs of toxicity | no more than 5% | no appreciable inhibition | 19.5 ± 5.5 (≈ 8.65 µg/mL) | 14 ± 0.5 (≈ 6.21 µg/mL) | no appreciable binding affinity | 6.4 | > 50 | > 50 | –
2 | COc1cc2c(cc1-c1c(C)noc1C)[nH]c1nc(C)nc(Nc3c(C)c(C4CC4)nn3C)c12 [Compound 37, N-(3-Cyclopropyl-1,4-dimethyl-1H-pyrazol-5-yl)-7-(3,5-dimethylisoxazol-4-yl)-6-methoxy-2-methyl-9H-pyrimido[4,5-b]indol-4-amine] | – | – | – | – | – | – | – | – | – | – | > 5
